The nature of data set [1]: Synergistic cytotoxicity against mouse L5178 cells expressing human ABCB1 assessed as combination index at ED75 using 30:1 test compound to doxorubicin ratio after 48 hrs by MTT-based checkerboard microplate method. Type of data set: functional. In outline: (§1)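 Checkerboard microplate combinations of compound with doxorubicin at constant molar ratios. 5 × 10^4 cells/well in McCoy's 5A, 48 h at 37°C, 5% CO2. MTT added to 0.5 mg/mL final for 4 h, SDS/HCl overnight, OD read at 540 and 630 nm. Combination indices derived per ratio for 50%, 75% and 90% growth inhibition by median-effect analysis.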

Data set [2] is described as follows: Synergistic cytotoxicity against mouse L5178 cells expressing human ABCB1 assessed as combination index at ED50 using 30:1 test compound to doxorubicin ratio after 48 hrs by MTT-based checkerboard microplate method. The class given is functional. In outline: as §1
Data set [3] in a line: Cytotoxicity against mouse L5178 cells expressing human ABCB1 after 48 hrs by MTT assay. Type of data set: functional, cell-based. The conditions noted are these: L5178, 48 h. In outline:
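Parental mouse lymphoma L5178 and the MDR line made by pHa MDR1/A retrovirus transfection, selected with 60 µg/L colchicine. Grown in McCoy's 5A with horse serum at 37°C, 5% CO2. 5 x 10^4 cells/well, serial compound dilutions, 48 h. MTT added to 0.5 mg/mL final for 4 h, then 10% SDS in 0.01 M HCl overnight, OD read at 540 and 630 nm. IC50 taken as median cytotoxic activity (Dm) from control lanes of checkerboard plates, n=2.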

Data set [4] can be described thus: Synergistic cytotoxicity against mouse L5178 cells expressing human ABCB1 assessed as combination index at ED50 using 1.875:1 test compound to doxorubicin ratio after 48 hrs by MTT-based checkerboard microplate method. Type of data set: functional. Summed up:
as §1

Data set [5] can be described thus: Synergistic cytotoxicity against mouse L5178 cells expressing human ABCB1 assessed as combination index at ED90 using 1.875:1 test compound to doxorubicin ratio after 48 hrs by MTT-based checkerboard microplate method. Type of data set: functional. In outline: as §1
Data set [6] is described as follows: Synergistic cytotoxicity against mouse L5178 cells assessed as combination index at ED50 using 37.5:1 test compound to doxorubicin ratio after 48 hrs by MTT-based checkerboard microplate method. The class given is functional. In outline: as §1
Data set [7] is described as follows: Synergistic cytotoxicity against mouse L5178 cells assessed as combination index at ED50 using 150:1 test compound to doxorubicin ratio after 48 hrs by MTT-based checkerboard microplate method. The class given is functional. In outline:
as §1

The target in a further data set is ABCB1 (P-glycoprotein) (Homo sapiens, UniProt P08183). Put plainly: Inhibition of human ABCB1 expressed in mouse L5178 cells assessed as increase in rhodamine-123 accumulation at 2 uM after 10 mins by flow cytometric analysis relative to control. The class given is cell-based. The conditions noted are these: mouse L5178 cells expressing human ABCB1, probe rhodamine-123. Summed up:
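Cells at 2 × 10^6/mL were preincubated 10 min with compound. Rhodamine 123 then added to 5.2 µM final, 20 min at 37 °C. Cells washed twice in PBS, resuspended and read by flow cytometry. Percent inhibition was scaled between MDR-cell accumulation (0%) and parental L5178 accumulation (100%). Controls: 100 nM tariquidar (positive) and 2% DMSO (negative).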
(A flow cytometer gives signals particle by particle.)

A short description of data set [8]: Synergistic cytotoxicity against mouse L5178 cells expressing human ABCB1 assessed as combination index at ED75 using 1.875:1 test compound to doxorubicin ratio after 48 hrs by MTT-based checkerboard microplate method. Type of data set: functional. Summed up:
as §1

Data set [9] is described as follows: Synergistic cytotoxicity against mouse L5178 cells assessed as combination index at ED75 using 300:1 test compound to doxorubicin ratio after 48 hrs by MTT-based checkerboard microplate method. Type of data set: functional. In outline: as §1
The nature of data set [10]: Synergistic cytotoxicity against mouse L5178 cells expressing human ABCB1 assessed as combination index at ED50 using 15:1 test compound to doxorubicin ratio after 48 hrs by MTT-based checkerboard microplate method. The class given is functional. In outline:
as §1

Data set [11] can be described thus: Synergistic cytotoxicity against mouse L5178 cells expressing human ABCB1 assessed as combination index at ED90 using 3.75:1 test compound to doxorubicin ratio after 48 hrs by MTT-based checkerboard microplate method. Type of data set: functional. In outline:
as §1

Data set [12] can be described thus: Synergistic cytotoxicity against mouse L5178 cells expressing human ABCB1 assessed as combination index at ED50 using 60:1 test compound to doxorubicin ratio after 48 hrs by MTT-based checkerboard microplate method. Type of data set: functional. In outline: as §1
The nature of data set [13]: Synergistic cytotoxicity against mouse L5178 cells assessed as combination index at ED75 using 18.75:1 test compound to doxorubicin ratio after 48 hrs by MTT-based checkerboard microplate method. The class given is functional. In outline: as §1
The nature of data set [14]: Synergistic cytotoxicity against mouse L5178 cells assessed as combination index at ED50 using 18.75:1 test compound to doxorubicin ratio after 48 hrs by MTT-based checkerboard microplate method. The class given is functional. In outline: as §1
Data set [15] in a line: Synergistic cytotoxicity against mouse L5178 cells assessed as combination index at ED90 using 18.75:1 test compound to doxorubicin ratio after 48 hrs by MTT-based checkerboard microplate method. Type of data set: functional. In outline:
as §1

The structures appear in SMILES notation. pIC50: −log10 of the molar value.

Sequence of ABCB1 (P-glycoprotein) (P08183 whole entry): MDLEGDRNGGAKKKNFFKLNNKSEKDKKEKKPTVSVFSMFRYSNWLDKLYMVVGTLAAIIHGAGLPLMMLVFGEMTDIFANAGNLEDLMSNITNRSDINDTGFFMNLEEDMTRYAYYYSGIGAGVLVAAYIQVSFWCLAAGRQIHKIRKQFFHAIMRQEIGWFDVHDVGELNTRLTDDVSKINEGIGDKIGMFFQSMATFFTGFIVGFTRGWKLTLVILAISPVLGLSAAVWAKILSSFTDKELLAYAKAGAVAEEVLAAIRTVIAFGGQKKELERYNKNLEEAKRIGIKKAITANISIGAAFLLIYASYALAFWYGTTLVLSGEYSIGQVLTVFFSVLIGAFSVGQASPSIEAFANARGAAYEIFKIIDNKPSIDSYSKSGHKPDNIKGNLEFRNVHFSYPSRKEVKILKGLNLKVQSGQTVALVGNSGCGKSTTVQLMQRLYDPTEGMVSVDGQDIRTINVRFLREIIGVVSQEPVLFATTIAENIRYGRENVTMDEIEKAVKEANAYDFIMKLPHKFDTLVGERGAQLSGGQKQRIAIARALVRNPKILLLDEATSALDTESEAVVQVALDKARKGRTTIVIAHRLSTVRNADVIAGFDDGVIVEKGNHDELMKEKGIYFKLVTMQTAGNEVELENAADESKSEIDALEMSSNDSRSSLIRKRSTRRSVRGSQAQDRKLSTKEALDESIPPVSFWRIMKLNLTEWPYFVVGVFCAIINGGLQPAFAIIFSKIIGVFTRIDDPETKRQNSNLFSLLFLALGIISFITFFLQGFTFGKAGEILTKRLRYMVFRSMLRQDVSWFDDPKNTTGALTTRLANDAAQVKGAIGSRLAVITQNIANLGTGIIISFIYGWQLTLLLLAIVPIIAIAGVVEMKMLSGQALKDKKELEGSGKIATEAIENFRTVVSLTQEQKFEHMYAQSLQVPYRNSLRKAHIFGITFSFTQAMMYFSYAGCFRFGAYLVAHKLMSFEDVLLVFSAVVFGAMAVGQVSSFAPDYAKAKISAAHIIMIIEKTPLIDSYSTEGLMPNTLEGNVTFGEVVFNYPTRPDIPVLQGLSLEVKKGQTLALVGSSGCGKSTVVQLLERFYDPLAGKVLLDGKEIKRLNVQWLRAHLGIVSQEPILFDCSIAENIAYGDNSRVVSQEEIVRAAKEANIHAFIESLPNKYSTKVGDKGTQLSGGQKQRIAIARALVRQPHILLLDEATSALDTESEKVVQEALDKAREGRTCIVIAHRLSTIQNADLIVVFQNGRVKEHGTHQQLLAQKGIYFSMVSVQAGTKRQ

For the compound `CCO/N=C1/C=C2[C@H](CC[C@]3(C)[C@@H]([C@@]4(C)OC(C)(C)O[C@@H]4CCC(C)(C)O)CC[C@@]23O)[C@@]2(C)C[C@@H]3OC(C)(C)O[C@@H]3C[C@@H]12`, the CI is recorded as 0.23 in data set [1]; 0.23 in data set [2]; 0.36 in [4]; 0.1 in data set [5]; 0.63 in data set [6]; 0.18 in [7]. Further, the CI in data set [8] was 0.17; in data set [9], 0.88; in data set [10], 0.62; in data set [11], 0.13. In addition, the pIC50 in [3] is 4.38. Besides, the inhibition at 10 min, 2 µM on ABCB1 (P-glycoprotein) came out at 19%.

Take `CC(C)(O)CC[C@H]1OC(C)(C)O[C@]1(C)[C@H]1CC=C2C3=C/C(=N\OC(C)(C)C)[C@@H]4C[C@H]5OC(C)(C)O[C@H]5C[C@]4(C)[C@H]3CC[C@@]21C`: the CI in data set [12] worked out at 0.51; in [1], 0.38; in data set [2] it was 0.36; in data set [6], 1.16; in [7], 0.28; in data set [9], 0.87. The CI in data set [10] turned out to be 0.89; in [11], 0.24. In data set [3], this compound had a pIC50 of 4.18. Moreover, at ABCB1 (P-glycoprotein), the inhibition at 10 min, 2 µM was 67.5%.

Turning to `CO/N=C1/C=C2C3=CC[C@H]([C@@]4(C)OC(C)(C)O[C@@H]4CCC(C)(C)O)[C@@]3(C)CC[C@@H]2[C@@]2(C)C[C@@H]3OC(C)(C)O[C@@H]3C[C@@H]12`, the CI came out at 0.33 in [12]; 0.22 in [1]; 0.21 in [2]; 0.77 in [6]; 0.18 in [7]; 0.83 in [9]. Further, the figures for the CI in data set [10] and in data set [11] were 0.75 and 0.14, respectively. For the same compound, the pIC50 in data set [3] is 4.27. The inhibition at 10 min, 2 µM at ABCB1 (P-glycoprotein) turned out to be 33.4%.

In the case of `C=CCO/N=C1/C=C2C3=CC[C@H]([C@@]4(C)OC(C)(C)O[C@@H]4CCC(C)(C)O)[C@@]3(C)CC[C@@H]2[C@@]2(C)C[C@@H]3OC(C)(C)O[C@@H]3C[C@@H]12`, the CI is reported as 0.41 in data set [12]; 0.32 in [1]; 0.32 in data set [2]; 0.46 in data set [6]; 0.24 in data set [7]; 0.88 in data set [9]. Moreover, the CI came to 0.5 in [10] and 0.11 in data set [11]. In [3], this compound gave a pIC50 of 4.28. Further, the inhibition at 10 min, 2 µM on ABCB1 (P-glycoprotein) amounted to 61.1%.

With `C=CCO/N=C1/C=C2[C@H](CC[C@]3(C)[C@@H]([C@@]4(C)OC(C)(C)O[C@@H]4CCC(C)(C)O)CC[C@@]23O)[C@@]2(C)C[C@@H]3OC(C)(C)O[C@@H]3C[C@@H]12`, the CI came out at 0.31 in data set [12]; 0.22 in data set [1]; 0.21 in data set [2]; 1.13 in data set [13]; 1.08 in data set [6]; 0.17 in data set [7]. Further, the CI in data set [14] amounted to 1.05; in [15], 1.25; in data set [9], 1.18; in data set [10], 0.17; in data set [11], 0.16. In addition, the pIC50 in data set [3] was 4.31. Besides, on ABCB1 (P-glycoprotein), the inhibition at 10 min, 2 µM turned out to be 24.2%.

Turning to `CC(C)(O)CC[C@H]1OC(C)(C)O[C@]1(C)[C@H]1CC=C2C3=C/C(=N/OC(C)(C)C)[C@@H]4C[C@H]5OC(C)(C)O[C@H]5C[C@]4(C)[C@H]3CC[C@@]21C`, the CI in data set [12] stood at 0.47; in data set [1], 0.32; in data set [2], 0.34; in data set [6], 0.53; in data set [7], 0.34; in [9] it was 1.06. Also, the results for the CI in data set [10] and in data set [11] were 0.5 and 0.23, respectively. In [3], this compound showed a pIC50 of 4.29. Also, on ABCB1 (P-glycoprotein), the inhibition at 10 min, 2 µM was determined as 59%.

`CCO/N=C1/C=C2C3=CC[C@H]([C@@]4(C)OC(C)(C)O[C@@H]4CCC(C)(C)O)[C@@]3(C)CC[C@@H]2[C@@]2(C)C[C@@H]3OC(C)(C)O[C@@H]3C[C@@H]12`: the CI is given as 0.36 in data set [12]; 0.2 in data set [1]; 0.22 in [2]; 0.72 in [6]; 0.21 in [7]; 0.66 in data set [9]. For the same compound, the CI in [10] was found to be 0.42; in [11], 0.1. Further, in data set [3], the pIC50 was 4.23. For the same compound, the inhibition at 10 min, 2 µM on ABCB1 (P-glycoprotein) came out at 56.4%.

A word on the pIC50: it is the negative decadic logarithm of the IC50, by convention in mol/L. A word on the inhibition: it is the share of the control response that was lost under treatment.

The record behind these values is ChEMBL document CHEMBL4145462, “Nitrogen-containing ecdysteroid derivatives vs. multi-drug resistance in cancer: Preparation and antitumor activity of oximes, oxime ethers and a lactam” (Eur J Med Chem, 2018).
